Laboratory results taken from PubChem BioAssay AID720702 (The Scripps Research Institute Molecular Screening Center, 2013).
Screen size: about 370,000 compounds; about 1,200 (0.32%) were called active. Shown is part of a subset that was picked to be rich in actives. Values without a mark were called inactive.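 Rule for the calls: active = inhibition above the mean of all tested compounds plus 3 SD, set per campaign (cut at about 25% in these data); inactive = the rest.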

These molecules were tested against Tyrosyl-DNA phosphodiesterase 2 (Homo sapiens) (UniProt O95551) (assay: human TDP2 enzyme inhibitors, primary screen, biochemical, epi absorbance, recombinant enzyme (AID 720702;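 note: 0% = DMSO with enzyme and 100% = buffer with substrate but no TDP2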)). Details: recombinant TDP2, T5PNP hydrolysis, p-nitrophenol absorbance 415 nm; at 12.8 µM; active compounds read high.
Tyrosyl-DNA phosphodiesterase 2 (Homo sapiens), sequence (O95551 whole entry, looked up): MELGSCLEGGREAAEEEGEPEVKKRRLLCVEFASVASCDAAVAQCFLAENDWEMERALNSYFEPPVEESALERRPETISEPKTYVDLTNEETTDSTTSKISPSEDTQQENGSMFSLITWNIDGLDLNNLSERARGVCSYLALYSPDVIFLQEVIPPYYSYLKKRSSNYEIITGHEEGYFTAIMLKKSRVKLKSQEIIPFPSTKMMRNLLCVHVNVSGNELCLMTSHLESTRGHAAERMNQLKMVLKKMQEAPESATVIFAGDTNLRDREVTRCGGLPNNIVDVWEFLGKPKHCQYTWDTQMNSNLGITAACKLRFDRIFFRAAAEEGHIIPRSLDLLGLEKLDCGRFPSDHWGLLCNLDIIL
Summary of the method: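 test system = human TDP2 enzyme | input = TDP2 enzyme at 120 nM final | medium = 50 mM Tris-HCl pH 7.5 with Mg2+, KCl, DTT, BSA | also added = T5PNP substrate, 5 mM | times = 2 h at 37 °C | technique = epi absorbance | benchmarks = high control without enzyme, low control DMSO plus TDP2 | replication = each compound tested once, singlicate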

Row | Compound | inhibition
1 | CCOC(=O)c1c(N)n(Cc2ccccc2)c2nc3ccccc3nc12 | 82.6% (active)
2 | Cc1ccccc1CCC[C@@H](CC1CCCCC1)CN(C)C(=O)Oc1ccccc1 | -0.32%
3 | CC(Cc1cccs1)NCc1ccc(Cl)cc1 (stereo not given) | 4.69%
4 | CCOC(=O)c1cccc(C2=C(CNC(=O)c3ccncc3)[C@H]3CC[C@@H](C2)N3Cc2ccccc2)c1 | 4.63%
5 | N[C@@H](Cc1c[nH]c2ccccc12)c1nnc(SCc2c(F)cccc2Cl)o1 | 5.28%
6 | O=C1NC(=O)N(Cc2ccco2)C(=O)/C1=C\c1ccc(-c2ccc(F)cc2)o1 | 26.3% (active)
7 | COc1cc(Cn2c(N)c(C(=O)NCc3ccco3)c3nc4ccccc4nc32)cc(OC)c1OC | 0.54%
8 | CCC(C)n1c(O)c(/C=N/Nc2nc3c(c(=O)n(C)c(=O)n3C)n2C)c(=O)[nH]c1=S (stereo not given) | -0.24%
9 | CCC(C)NC1(c2ccccc2)CCCCC1 (stereo not given) | 5%
10 | Cn1c(C(=O)N2CCC(C(=O)N3CCC4(CC3)OCCO4)CC2)cc2sccc21 | -4.33%
